Source: ChEMBL document CHEMBL4325867, “Synthesis and biological evaluation of novel H6 analogues as drug resistance reversal agents” (Eur J Med Chem, 2019)
Activity calls are given as the source filed them. The calls are words filed in the database; no cut-off is given here.

Columns and labels:
[1] = n-octanol/aqueous buffer solution partition coefficient, log P of the compound at pH 6.8 after 4 hrs by HPLC method; type: physicochemical
In short: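 Shake-flask partition between n-octanol and pH 6.8 buffer at a 1:1 ratio, room temperature, shaken 4 h. Compound concentration in each phase measured by HPLC.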

[2] = Potentiation of paclitaxel-induced antitumor activity against human KBV cells xenografted in nude mouse assessed as tumor weight at […] cotreated with 30 mg/kg paclitaxel relative to control; type: functional
[3] = biological target: T1, ATP-dependent translocase ABCB1 (Homo sapiens, UniProt P08183); assay: Reversal of P-gp-mediated drug resistance in human KBV cells assessed as potentiation of paclitaxel-induced cytotoxicity by measuring cell survival at 5 uM after 72 hrs by MTT assay (reference value: 98 +/- 19%); type: cell-based
[4] = biological target: T1, ATP-dependent translocase ABCB1; assay: Reversal of P-gp-mediated drug resistance in human KBV cells assessed as potentiation of paclitaxel-induced cytotoxicity by measuring fold reduction in paclitaxel IC50 at 10 uM after 24 hrs by MTT assay; type: cell-based
In short: (§1)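 KBV cells cultured in RPMI-1640 with 10% heat-inactivated fetal calf serum at 37°C, 5% CO2, and used in log phase. Seeded in 96-well plates. Exposed to paclitaxel with or without modulator (5 or 10 µM) for 24, 48 or 72 h. MTT added, formazan dissolved in DMSO, OD read at 570 nm. Survival rate used to derive paclitaxel IC50. RF taken as the fold reduction of IC50 relative to paclitaxel alone.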

[5] = Cytotoxicity against human KBV cells assessed as cell survival at 5 uM after 72 hrs by MTT assay relative to control; type: cell-based; conditions: read-out: Survival
In short: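 KBV cells (RPMI-1640 with 10% heat-inactivated FCS, 37 °C, 5% CO2, log-phase) were seeded in 96-well plates and exposed to compound alone at 5 µM for 72 h. MTT was added and incubated, then DMSO was added. OD was read at 570 nm and survival rate was calculated.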

[6] = biological target: T1, ATP-dependent translocase ABCB1; assay: Reversal of P-gp-mediated drug resistance in human KBV cells assessed as potentiation of paclitaxel-induced cytotoxicity by measuring fold reduction in paclitaxel IC50 at 10 uM after 72 hrs by MTT assay relative to paclitaxel alone; type: cell-based; in short: as §1
[7] = Solubility of the compound in water; type: physicochemical; conditions: buffer
[8] = biological target: T1, ATP-dependent translocase ABCB1; assay: Reversal of P-gp-mediated drug resistance in human KBV cells assessed as potentiation of paclitaxel-induced cell cycle arrest by measuring accumulation at sub-G1 phase at 10 uM after 24 hrs by propidium iodide staining based flow cytometry
In short: (§2)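 KBV cells plated in 6-well plates overnight, then treated for 24 h at 10 µM alongside paclitaxel. Cells fixed in 70% ethanol overnight at -20 °C, washed in PBS, and stained 30 min with PI/RNase A. Flow cytometry gave the cell-cycle distribution, with sub-G1 taken as apoptotic cells. Mean ± SD, n = 3.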

[9] = biological target: T1, ATP-dependent translocase ABCB1; assay: Reversal of P-gp-mediated drug resistance in human KBV cells assessed as potentiation of paclitaxel-induced cytotoxicity by measuring fold reduction in paclitaxel IC50 at 5 uM after 48 hrs by MTT assay; type: cell-based; in short: as §1
[10] = biological target: T1, ATP-dependent translocase ABCB1; assay: Inhibition of P-gp-mediated Rhodamine-123 efflux in human KBV cells assessed as Rhodamine-123 accumulation preincubated for 2 hrs followed by Rhodamine-123 addition measured after 30 mins by flow cytometry; type: cell-based; conditions: 0.5 h
[11] = biological target: T1, ATP-dependent translocase ABCB1; assay: Reversal of P-gp-mediated drug resistance in human KBV cells assessed as potentiation of paclitaxel-induced cytotoxicity by measuring fold reduction in paclitaxel IC50 at 5 uM after 72 hrs by MTT assay relative to paclitaxel alone; type: cell-based; in short: as §1
[12] = biological target: T1, ATP-dependent translocase ABCB1; assay: Reversal of P-gp-mediated drug resistance in human KBV cells assessed as potentiation of paclitaxel-induced cytotoxicity by measuring reduction in paclitaxel IC50 by MTT assay; type: cell-based
[13] = Cytotoxicity against human KBV cells xenografted in Balb/c nude mouse assessed as tumor growth inhibition at 50 mg/kg, po via gavage; type: organism-based; conditions: in vivo
In short: (§3)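 Male BALB/c nude mice, 6−8 weeks old, given 5 × 10^6 KBV cells subcutaneously in the dorsal region. Randomized once tumors reached about 100-200 mm3, five per group: control, paclitaxel 30 mg/kg, test agent 50 mg/kg, or the combination. Paclitaxel given i.p. twice a week; test agent by gavage. Tumor growth measured every three days; tumors excised and weighed at the end.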

Homo sapiens = assay: Potentiation of paclitaxel-induced antitumor activity against human KBV cells xenografted in Balb/c nude mouse assessed as tumor growth inhibition at 50 mg/kg, po via gavage cotreated with 30 mg/kg, ip paclitaxel; type: functional, organism-based; in short: as §3
[14] = biological target: T1, ATP-dependent translocase ABCB1; assay: Reversal of P-gp-mediated drug resistance in human KBV cells assessed as potentiation of paclitaxel-induced cytotoxicity by measuring fold reduction in paclitaxel IC50 at 10 uM after 48 hrs by MTT assay; type: cell-based; in short: as §1
[15] = biological target: T1, ATP-dependent translocase ABCB1; assay: Reversal of P-gp-mediated drug resistance in human KBV cells assessed as potentiation of paclitaxel-induced cytotoxicity by measuring fold reduction in paclitaxel IC50 at 5 uM after 24 hrs by MTT assay; type: cell-based; in short: as §1
[16] = Toxicity in Balb/c nude mouse xenografted with human KBV cells at 50 mg/kg, po via gavage cotreated with 30 mg/kg, ip paclitaxel; type: organism-based; conditions: in vivo
[17] = biological target: T1, ATP-dependent translocase ABCB1; assay: Reversal of P-gp-mediated drug resistance in human KBV cells assessed as potentiation of paclitaxel-induced cell cycle arrest by measuring accumulation at G2/M phase at 10 uM after 24 hrs by propidium iodide staining based flow cytometry; in short: as §2

T1 sequence (P08183 whole entry): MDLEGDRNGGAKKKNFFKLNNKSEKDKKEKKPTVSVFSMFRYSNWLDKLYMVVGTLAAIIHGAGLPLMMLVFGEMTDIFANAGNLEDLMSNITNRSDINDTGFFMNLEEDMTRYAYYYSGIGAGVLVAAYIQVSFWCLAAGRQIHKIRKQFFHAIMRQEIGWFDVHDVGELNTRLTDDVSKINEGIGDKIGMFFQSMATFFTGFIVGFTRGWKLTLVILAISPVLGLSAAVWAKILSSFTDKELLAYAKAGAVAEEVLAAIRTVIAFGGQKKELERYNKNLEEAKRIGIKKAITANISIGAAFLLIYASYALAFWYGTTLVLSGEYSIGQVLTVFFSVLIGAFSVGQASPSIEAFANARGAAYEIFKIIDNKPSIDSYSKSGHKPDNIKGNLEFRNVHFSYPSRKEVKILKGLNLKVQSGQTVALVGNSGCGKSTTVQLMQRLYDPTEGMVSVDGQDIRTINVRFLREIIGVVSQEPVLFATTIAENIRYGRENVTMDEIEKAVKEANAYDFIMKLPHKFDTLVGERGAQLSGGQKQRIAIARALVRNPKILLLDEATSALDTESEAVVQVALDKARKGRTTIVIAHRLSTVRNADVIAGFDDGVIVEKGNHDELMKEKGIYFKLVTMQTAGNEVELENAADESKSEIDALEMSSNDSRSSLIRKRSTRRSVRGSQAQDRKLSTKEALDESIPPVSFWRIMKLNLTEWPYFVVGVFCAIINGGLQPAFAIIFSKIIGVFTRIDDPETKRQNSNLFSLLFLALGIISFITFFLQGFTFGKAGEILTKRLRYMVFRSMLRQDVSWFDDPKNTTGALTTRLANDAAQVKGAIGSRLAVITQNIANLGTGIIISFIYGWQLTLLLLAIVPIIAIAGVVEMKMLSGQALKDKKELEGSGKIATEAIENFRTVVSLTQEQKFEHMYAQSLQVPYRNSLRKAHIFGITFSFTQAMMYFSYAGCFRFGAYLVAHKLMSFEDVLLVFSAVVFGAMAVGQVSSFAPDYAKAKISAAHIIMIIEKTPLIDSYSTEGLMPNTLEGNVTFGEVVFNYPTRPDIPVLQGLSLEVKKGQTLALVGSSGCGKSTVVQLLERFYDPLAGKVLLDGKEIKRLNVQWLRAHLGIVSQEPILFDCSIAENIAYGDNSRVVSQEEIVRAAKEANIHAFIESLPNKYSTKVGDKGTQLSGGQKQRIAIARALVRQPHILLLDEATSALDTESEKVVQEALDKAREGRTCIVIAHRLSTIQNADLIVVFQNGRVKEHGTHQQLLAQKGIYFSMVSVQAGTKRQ

| Structure (SMILES) | logD at 4 h [1] | Activity [2] [%] | Survival [3] [%] | fold change (FC) [4] | viability at 72 h, 5 µM [5] [%] | fold change (FC) [6] | solubility [7] | Activity [8] | fold change (FC) [9] | inhibition (INH) [10] | fold change (FC) [11] | Activity [12] | TGI [13] | TGI (Homo sapiens) | fold change (FC) [14] | fold change (FC) [15] | Activity [16] | Activity [17] |
| --- | --- | --- | --- | --- | --- | --- | --- | --- | --- | --- | --- | --- | --- | --- | --- | --- | --- | --- |
| CC1(C)CC[C@]2(C(=O)OCc3ccccc3)CC[C@]3(C)C(=CC[C@@H]4[C@@]5(C)Cc6nccnc6[C@@](C)(CO)[C@@H]5CC[C@]43C)[C@@H]2C1 | -0.54 | 42 | 18 | – | – | – | – | – | – | – | – | – | – | – | – | – | – | – |
| CN(C)CCCOC(=O)[C@]12CCC(C)(C)C[C@H]1C1=CC[C@@H]3[C@@]4(C)Cc5nccnc5[C@@](C)(CO)[C@@H]4CC[C@@]3(C)[C@]1(C)CC2 | -1.25 | – | 10 | 109.79 | 97 | 250.77 | Soluble | Active | 65.92 | Dose-dependent effect | 32.5 | Dose-dependent effect and Tde | Non-Toxic | Active | 81.11 | 77.1 | Non-Toxic | Active |
